Test results from PubChem BioAssay AID1665 (Sanford-Burnham Center for Chemical Genomics, 2009).
The whole screen tested about 190,000 compounds, of which about 590 (0.31%) were called active.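 The calls were made as follows: active = nuclear translocation activity above 50% at 5 µM, with a well cell count of 50 or more; inconclusive = wells under 50 cells across six images, flagged as toxic; inactive = the rest.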 Shown is part of a subset that was picked to be rich in actives.

experiment: beta-catenin nuclear localization change in HeLa – imaging, HeLa cells, immunofluorescence, high-content, primary screen (AID 1665); details: at 5 µM; cell count: HeLa beta-catenin nuclear translocation, measured here: cell count, cytotoxicity flag; nuclear translocation activity: stronger effect = higher value;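 as to nuclear translocation activity: plate controls were DMSO negative control for no effect and GSK-3 inhibitor IX positive control for full effect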
Method in brief: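 Test system: HeLa cells, endogenous beta-catenin; Compound: single 5 µM dose plus 0.02–20 µM confirmation series; Times: compound exposure 24 h at 37°C; Signal: fluorescence imaging of beta-catenin antibody stain plus DAPI; Read-out: % activation, nuclear-to-cytoplasmic median beta-catenin signal ratio per cell.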

Row | SMILES | cell count | nuclear translocation activity
1 | COc1ccc(Nc2oc(-c3ccccc3Cl)nc2C#N)cc1 | 210 cells | 156% (active)
2 | COc1cccc(C2Nc3cccc4cccc(c34)N2)c1 | 1290 cells | -0.1% (inactive)
3 | O=C(O)/C=C/c1ccc2c(c1)OCCO2 | 1430 cells | -1.2% (inactive)
4 | C[C@@H](NC(=O)OC(C)(C)C)c1nnc(S(=O)(=O)Cc2ccccc2)o1 | 1360 cells | -0.8% (inactive)
5 | COC(=O)c1cn(C(=O)c2ccc(Cl)cc2)c2ccccc12 | 1100 cells | -1.4% (inactive)
6 | Cc1nnc2n1N=C(c1ccc3c(c1)NC(=O)CO3)CS2 | 1300 cells | -0.7% (inactive)
7 | O=C(NC1CCCCC1)c1cc(C2CC2)on1 | 1290 cells | -0.2% (inactive)
8 | COc1ccc(Cc2nnc(NC(=O)c3cc(OC)c(OC)c(OC)c3)s2)cc1OC | 371 cells | 53.4% (active)
9 | O=C(Nc1nnc(Cc2ccc(Cl)cc2)s1)c1ccncc1 | 1270 cells | 1% (inactive)
10 | Cc1cc(F)ccc1NC(=O)C(C)n1c2ccccc2c2nc(=O)cc(C)n21 (stereo not given) | 1290 cells | -0.2% (inactive)
11 | Cn1c(SCC(=O)N2CCOCC2)nnc1-c1ccc2ncccc2c1 | 1320 cells | 0.1% (inactive)
12 | CC(CNS(=O)(=O)c1ccc(Br)cc1)CN(C)C (stereo not given) | 1320 cells | 0.2% (inactive)
13 | Cc1cc(C(=O)NNS(=O)(=O)c2ccccc2C(F)(F)F)nn1C(C)(C)C | 1120 cells | -2.9% (inactive)
14 | O=C(N/N=C/c1ccc([N+](=O)[O-])cc1)c1c[nH]c2ccccc12 | 1150 cells | -1.5% (inactive)
15 | O=[N+]([O-])c1ccc2nc(-c3ccccn3)[nH]c2c1 | 1380 cells | -0.1% (inactive)
16 | COc1ccc(CCNC(=O)C(=O)Nc2ccc3nc4n(c(=O)c3c2)CCCCC4)cc1OC | 1400 cells | 0.2% (inactive)
17 | CSC1=NCCN1C(=O)Cc1cccc2ccccc12 | 1340 cells | 0.5% (inactive)
18 | O=[N+]([O-])c1ccc(N=Cc2c(O)ccc3ccccc23)cc1 | 1330 cells | 0.8% (inactive)
19 | COC(=O)c1ccc(S(=O)(=O)NCc2ccccc2)n1C | 1270 cells | 0.3% (inactive)
20 | O=C(O)C1CCN(C(=O)c2cc(F)cc3c2OCOC3)CC1 | 1200 cells | -2.6% (inactive)
21 | CCOc1ccc(/C(O)=C2\C(=O)C(=O)N(c3ccc(OC)cc3)C2c2ccccc2[N+](=O)[O-])cc1 (stereo not given) | 1260 cells | -0.5% (inactive)
22 | O=C(NC1=NCCS1)c1ccc(Cl)s1 | 998 cells | 1.4% (inactive)

Row | SMILES | cell count | nuclear translocation activity
23 | CCOC(=O)C1CCN(c2c(Nc3cc(C)cc(C)c3)c(=O)c2=O)CC1 | 1340 cells | 0.9% (inactive)
24 | Cc1c(C(=O)N(Cc2ccccc2)Cc2cccnc2)cnn1-c1ccc(F)cc1 | 1030 cells | 0.4% (inactive)
25 | Cc1ccc(S(=O)(=O)C2(S(=O)(=O)c3ccc(C)cc3)CCCC2)cc1 | 297 cells | 67.3% (active)
26 | O=C(NNC(=S)NC1CC2CCC1C2)c1ccc(Cl)cc1 (stereo not given) | 1150 cells | -1.4% (inactive)
27 | O=C(Cn1cnc2cc([N+](=O)[O-])ccc2c1=O)NC(=O)NCc1ccccc1 | 1320 cells | -2.1% (inactive)
28 | CCc1nc2sc3c(Cl)ncnc3c2c2c1CCCC2 | 1350 cells | -1.6% (inactive)
29 | CC(C)n1c(=S)[nH]c2cc(C(F)(F)F)ccc21 | 1090 cells | -0.8% (inactive)
30 | O=C(NCCN1CCN(Cc2ccccc2)CC1)c1cc2c(=O)[nH]c3ccccc3c2s1 | 1180 cells | -3.9% (inactive)
31 | CCn1c(=O)c([N+](=O)[O-])c(NCc2ccc3c(c2)OCO3)c2ccccc21 | 1360 cells | -0.1% (inactive)
32 | O=C(N/N=C/c1cccc([N+](=O)[O-])c1)c1ccncc1 | 1370 cells | -0.3% (inactive)
33 | Oc1ccc2ccccc2c1C=Nc1ccccc1 | 1230 cells | 1.3% (inactive)
34 | COC(=O)c1sccc1NN1C(=O)c2ccccc2C1=O | 1180 cells | -1.9% (inactive)
35 | COC(OC)c1ccnc(SCc2ccccc2Cl)n1 | 1270 cells | -2.6% (inactive)
36 | O=C(COc1ccccc1)N1CCN=C1SCc1cccc(F)c1 | 1330 cells | 0.4% (inactive)
37 | Cc1ccc(OCC(=O)N/N=C\c2ccco2)c(C)c1 | 1340 cells | -1.4% (inactive)
38 | COc1ccc(CNC(=O)C2CC(c3ccc(C(F)(F)F)cc3)=NO2)cc1 (stereo not given) | 1110 cells | 2.2% (inactive)
39 | Cc1ccc(/C=N/NC(=O)COc2ccccc2-c2ccccc2)cc1 | 162 cells | 107% (active)
40 | O=C(O)c1ccccc1OCc1ccccc1Cl | 1320 cells | -1.2% (inactive)
41 | Cc1ccc(CCC(=O)Nc2ncc(Cc3cc(Cl)ccc3Cl)s2)o1 | 142 cells | 73.2% (active)
42 | O=C(NNC(=O)c1cc2c(s1)CCCC2)c1ccccc1 | 547 cells | -1.8% (inactive)
43 | Cc1ccc(/C=N/NC(=S)NC2CCCCC2)o1 | 1310 cells | -0.8% (inactive)
44 | Cc1cc(C)nc(SCc2cn3c(C)cc(C)nc3n2)n1 | 1340 cells | -0.4% (inactive)

Row | SMILES | cell count | nuclear translocation activity
45 | CC/C=C/C(=O)N1CC2(CC(c3cccc(NC(=O)CC)c3)=NO2)C[C@H]1C(N)=O (stereo not given in full) | 1030 cells | 0.6% (inactive)
46 | Cc1nn(CC(=O)N/N=C/c2ccc(F)cc2)c(C)c1[N+](=O)[O-] | 1290 cells | 0.3% (inactive)
47 | C=CCNC(=S)N1CCc2[nH]c3ccccc3c2C1 | 1340 cells | 0.9% (inactive)
48 | CCOC(=O)Cc1cc(=O)[nH]c(/N=C(\N)Nc2ccc(OC)cc2)n1 | 1300 cells | -0.7% (inactive)
49 | CSc1nc(N(C)NC(=O)c2cccc(C)c2)c2ccccc2n1 | 751 cells | 97.3% (active)
50 | COc1ccc(NC2=CC(=S)NC(C)(C)C2)cc1 | 1130 cells | -1.8% (inactive)
51 | Cc1cc(CO)nn1-c1ccc([N+](=O)[O-])cc1 | 1190 cells | -2.5% (inactive)
52 | Nc1nnnn1/N=C/c1cc([N+](=O)[O-])ccc1O | 1250 cells | 2.2% (inactive)
53 | C=CC1C(OC2OC(CO)C(O)C(O)C2O)OC=C(C(=O)OC)C1CC1CC(=O)CC(CC(=O)CCc2ccc(O)cc2)O1 (stereo not given) | 387 cells | 79.8% (active)
54 | Cc1ccccc1N1CCN(CCCOc2ccc3c(C)cc(=O)oc3c2)CC1 | 1030 cells | 1.9% (inactive)
55 | COc1ccc(CCN2C(=O)CC(N3CCC(C(N)=O)CC3)C2=O)cc1OC (stereo not given) | 1240 cells | 0.6% (inactive)
56 | O=C(NCC1CCCO1)c1ccccc1-c1nc(-c2ccccc2Cl)no1 (stereo not given) | 1310 cells | 0% (inactive)
57 | COCCNC(=S)N1CCN(C)CC1 | 1380 cells | -0.3% (inactive)
58 | CCS(=O)(=O)c1cc([N+](=O)[O-])c(Sc2ccccc2N)s1 | 1180 cells | -2.4% (inactive)
59 | Cc1cc2c(cc1C)N(Cc1ccccc1)C1=NCCCN12 | 1210 cells | -0.7% (inactive)
60 | CCOC(=O)CSC1=C(C#N)C(c2sccc2C)CC(=O)N1 (stereo not given) | 658 cells | 69% (active)
61 | Cc1ccc2c(C)c(C(=O)N3CCC(N4CCC(C(=O)NC5CC5)CC4)CC3)oc2c1 | 1360 cells | 1.4% (inactive)
62 | CCOc1cc(/C=C(\C#N)c2nc(-c3cccs3)c(NC(C)=O)s2)ccc1O | 77 cells | 68.9% (active)
63 | COc1ccc2c(CC(=O)OCC(=O)NC(N)=O)coc2c1 | 1100 cells | -0.9% (inactive)
64 | COc1ccc(CCN2C(=O)N(c3ccc(OC)cc3)C(=O)C2CC(=O)Nc2ccc(OC)cc2)cc1 (stereo not given) | 1360 cells | -0.8% (inactive)
65 | CCNC(=O)CCc1nc(-c2ccc(C)cc2)no1 | 1360 cells | -0.5% (inactive)
66 | Cc1[nH]n(-c2ccccc2)c(=O)c1N=Nc1ccccc1C(=O)N1CCCCC1 | 1360 cells | 0.5% (inactive)

Row | SMILES | cell count | nuclear translocation activity
67 | O=C(N/N=C/c1cccc2cccnc12)[C@H]1C[C@@H]1c1ccccc1 | 1300 cells | 2.9% (inactive)
68 | COc1ccc(NC(=O)c2cn(-c3ccccc3)nc2SC)cc1 | 1240 cells | 0.1% (inactive)
69 | O=C(NCC1CCCO1)c1cc(-c2ccccc2)nc2ccccc12 (stereo not given) | 1120 cells | -2% (inactive)
70 | Cc1cc(N/N=C\c2ccc(Br)cc2)nc(-n2nc(C)cc2C)n1 | 1430 cells | -1.3% (inactive)
71 | CCC1=NN2C(=N)/C(=C/c3cc(C)n(-c4ccccc4)c3C)C(=O)N=C2S1 | 1350 cells | -0.8% (inactive)
72 | Nc1nonc1-c1nc2ccccc2n1CCC(=O)O | 899 cells | -2% (inactive)
73 | O=C(c1c(Cl)cccc1Cl)N1CCN(c2cccc3[nH]ccc23)CC1 | 1260 cells | -1.5% (inactive)
74 | Cn1nccc1NC(=O)Nc1ccc(OC(F)(F)F)cc1 | 1280 cells | 0.7% (inactive)
75 | CN(NC(=O)c1ccccc1F)c1nc(C(F)(F)F)nc2ccccc12 | 103 cells | 155% (active)
76 | CCOc1cccc(-c2nnc3sc(COc4ccc(OC)cc4)nn23)c1 | 1020 cells | -0.9% (inactive)
77 | O=[N+]([O-])/C=C1\CCCCCN1 | 1320 cells | 0% (inactive)
78 | O=C(Nc1nnc(CCN2CCCCC2)s1)c1cccc(Cl)c1 | 1310 cells | 0.2% (inactive)
79 | CCOC(=O)c1ccc(-c2ccc(C(=O)Nc3cccnc3)o2)cc1 | 659 cells | 56.9% (active)
80 | COc1ccc(Nc2cc(C)nc(-n3nc(C)cc3C)n2)cc1 | 451 cells | 249% (active)
81 | CCCNc1c(N)c(=O)c1=O | 1380 cells | -0.4% (inactive)
82 | Cc1ccc(C(=O)Nc2nc(N)n(-c3ccccc3)n2)cc1 | 1180 cells | -1.1% (inactive)
83 | O=C(O)CC1(CC(=O)Nc2cccc(C(F)(F)F)c2)CCCC1 | 1260 cells | 0.5% (inactive)
84 | Cc1ccccc1-c1nc(C#N)c(NCc2ccco2)o1 | 1080 cells | -3.1% (inactive)
85 | Cc1cc(C(=O)NCCc2ccc(Cl)cc2)n(-c2ccccc2)n1 | 1320 cells | -0.3% (inactive)
